High-throughput results: PubChem, Broad Institute
EWS-Fli block = EWS/Fli transcriptional activity inhibition; A673 NR0B1-luciferase reporter, viability-normalised; inhibition, % at 12.6 µM; 350,000 compounds, 0.67% hits; AID 651661;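 active = mean inhibition of at least 50% after viability correction, with every replicate also passing that limit; inconclusive = mean reaches 50% but only one of two replicates passes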;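 note: firefly luciferase signal divided by Alamar Blue viability fluorescence both relative to DMSO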
EBV LMP1 NFkB = Epstein-Barr LMP1 NF-kappaB reporter inhibition; LMP1-induced NF-kappaB luciferase reporter cells, luminescence; inhibition, % at 12.5 µM; 350,000 compounds, 0.69% hits; AID 504558; in the data active = inhibition above about 41%; inconclusive = no clear call, values can overlap the other calls;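 note: 0% = neutral control wells and 100% = reference inhibitor control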
FN deposition inh = fibronectin deposition inhibition; AH1F fibroblasts, Alexa488-fibronectin deposition fluorescence, overnight; inhibition, % at 12.6 µM; 350,000 compounds, 0.086% hits; AID 743247;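 active = mean inhibition across replicates of 30% or more, regardless of how many single replicates reach that level; inconclusive = mean under 30% yet at least half of replicates reach 30%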;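 note: positive control wells lacked labelled fibronectin entirely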
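Material: AH1F fibroblasts assembling fluorescent fibronectin matrix; amount: 10000 AH1F cells/well; medium: DMEM, 2% serum; reagent: Alexa488-fibronectin, 24 nM final in well; dosing: single compound dose, delivered by pin transfer; incubation: 1 h adhesion, overnight exposure; detection: fluorescence after three HBSS washes, excitation 485 nm, emission 525 nm; measure: fibronectin deposition inhibition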
Shn3 inh set2 = reduces Shn3 3'UTR luciferase signal in osteoblasts | Clone20 osteoblast Shn3 3'UTR firefly luciferase, 24 h | inhibition, % at 12.5 µM | 360,000 compounds, 0.52% hits | AID 588674;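 active = mean inhibition of at least 75% with every replicate also reaching 75%; inconclusive = mean inhibition at least 75% but some replicate below; inactive = mean inhibition below 75%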;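 note: 0% = median of neutral control wells and 100% = pilot-screen positive control compound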
aSyn UTR inh = 5' untranslated region of α-synuclein, MLPCN primary screen | alpha-synuclein 5'UTR reporter, inhibitor activity | inhibition, % (tested at 7.5 µM) | 300,000 compounds, 0.82% hits; in the data active = inhibition above about 60%; inconclusive = no clear call, values can overlap the other calls;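 note: H4 neuroglioblastoma cells stably carrying SNCA 5'UTR luciferase fusion; 0% = DMSO wells and 100% = positive control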
PAX8 reporter = inhibitors of PAX8 transcriptional activity in RMG-I cells; RMG-I TPO-luciferase reporter, SteadyGlo, 24 h; inhibition, % at 12.6 µM; 360,000 compounds, 1.2% hits; AID 652154;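 active = mean replicate inhibition at least 60% with every replicate also reaching 60%; inconclusive = only one of the two criteria is met; inactive = mean below 60% and not all replicates reaching 60%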;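 note: luciferase light reporting Pax8 driven TPO promoter activity; plate controls were median of neutral control wells for no effect and mitoxantrone controls for full effect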
Starred values were filed as active, the others as inactive; ? = inconclusive; / = no result shown; ! = not confirmed by another sample. Most compounds without a hit are left out; they make up all but 2.1% or so of the library.

SMILES	EWS-Fli block	EBV LMP1 NFkB	FN deposition inh	Shn3 inh set2	aSyn UTR inh	PAX8 reporter
CO[C@@H]1CN(C)C(=O)c2cc(NC(=O)C3CCCC3)ccc2OC[C@@H](C)N(S(=O)(=O)c2ccc(Cl)cc2)C[C@H]1C	14	/	/	/	/	46
CNC[C@H]1Oc2ccc(NS(=O)(=O)c3ccc(F)cc3)cc2C(=O)N([C@@H](C)CO)C[C@H]1C	3	/	/	/	/	-14
CCCCCC(=O)N/N=C(\C)c1ccccn1	/	38	5	39	67*	/
Cc1ccnc(NC(=O)c2ccccc2NC(=O)c2ccccc2)c1	-8	0	10	-4	-11	-5
CCCCC(=O)NC(c1cccs1)c1cc(Cl)c2cccnc2c1O (stereo unspecified)	39	6	23	24	80*	?
Cc1ccc(CN2CC(=O)N3[C@H](CO)[C@H](c4ccc(Br)cc4)[C@@H]3C2)cc1	0	/	/	/	/	/
Cc1cccc(-n2ncc3c(N4CCOCC4)ncnc32)c1	68*	66*	-7	23	77*	47
C[C@H]1CCCCO[C@@H](CN(C)S(=O)(=O)c2ccc(F)cc2)[C@@H](C)CN([C@@H](C)CO)C(=O)c2cc(NS(=O)(=O)c3ccc(Cl)cc3)ccc2O1	-4	/	0	/	/	69*
C[C@@H]1CCCCO[C@H](CN(C)S(=O)(=O)c2ccccc2)[C@H](C)CN([C@@H](C)CO)C(=O)c2cc(NS(=O)(=O)c3ccc(Cl)cc3)ccc2O1	-9	/	0	/	/	81*
COc1ccccc1C#Cc1ccc2c(c1)O[C@@H](CN(C)Cc1cccnc1)[C@H](C)CN([C@H](C)CO)S2(=O)=O	20	/	/	/	/	84*
COCCn1c(SCC(=O)/C=C2\N(C)c3ccccc3C2(C)C)nnc1-c1ccncc1	15	2	-3	89*	6	15
CN1c2ccccc2C(C)(C)[C@]12C=Cc1cc(O)ccc1O2	/	-25	/	87*	-7	/
Cc1cccc(OCCNC(=O)c2ccc(Cl)c(S(=O)(=O)NCc3cccnc3)c2)c1	57*	0	3	15	/	33
COc1ccccc1NC(=O)c1ccc(C(=O)Nc2ccccc2OC)nc1	13	3	3	18	-22	12
C[C@H](CO)N1C[C@H](C)[C@H](CN(C)S(=O)(=O)c2ccc(F)cc2)OCCCC[C@H](C)Oc2ccc(NC(=O)Nc3ccc(F)cc3)cc2C1=O	2	/	2	/	/	76*
COc1cc2oc(=O)cc(-c3ccc(-c4ccc(N(C)C)cc4)cc3)c2c(OC)c1OC	-12	42*	-5	10	/	-40
CC(=O)N(C1=C(N)C(=O)c2ccccc2C1=O)C(C)C	-30	3	-9	-24	41	7
CCC(=O)NC(c1cc(Cl)c2cccnc2c1O)C(C)C (stereo unspecified)	14	47*	5	69	/	46
CN(C)CC#Cc1ccc([C@@H]2[C@@H](CO)N3C(=O)CN(C(=O)Cc4cccnc4)C[C@H]23)cc1	-5	/	/	/	/	-15
O=S(=O)(Nc1cc(Sc2cccc3cccnc23)c(O)c2ccccc12)c1ccc(F)cc1	12	/	4	/	-4	102*
CCCNC(=O)[C@@H]1[C@@H](CO)[C@@H]2Cn3c(cccc3=O)[C@H]1N2S(=O)(=O)c1ccccc1F	3	/	/	/	/	/
CCCNC(=O)[C@H]1[C@H](CO)[C@H]2Cn3c(ccc(-c4ccc(F)cc4)c3=O)[C@@H]1N2CCC	10	/	/	/	/	/
COc1cc(C2c3cc4c(cc3OC(NNC(N)=S)C2C)OCO4)cc(OC)c1OC (stereo unspecified)	61*	7	/	-22	/	85*
C#CCNC(=O)C1=C[C@H](c2cn(C(C)=O)c3ccccc23)C[C@H](OCCCCO)O1	6	/	/	/	/	-4
COc1ccc(C(=O)c2sc(Nc3ccccc3)c(C(=O)Nc3ccc(OC)c(OC)c3)c2N)cc1	/	1	-2	4	-12	-28
SMILES	EWS-Fli block	EBV LMP1 NFkB	FN deposition inh	Shn3 inh set2	aSyn UTR inh	PAX8 reporter
COC1=CC(=O)C=C(OC)C1=O	63*	83*	-1	97*	/	78*
C[C@H](CO)N1C[C@H](C)[C@@H](CN(C)Cc2ccc(Cl)c(Cl)c2)OCCCC[C@H](C)Oc2ccc(NS(=O)(=O)c3ccc(Cl)cc3)cc2C1=O	8	/	3	/	/	101*
CSc1nc(N)nc(SCC(=O)C23CC4CC(CC(C4)C2)C3)c1C#N	/	69*	1	0	-15	/
Cc1cc2nc(-c3ccc[nH]c3=O)n(Cc3ccc(F)cc3)c2cc1C	-17	-7	0	-1	-12	-15
C[C@@H]1CN([C@@H](C)CO)C(=O)c2cc(NC(=O)c3ccncc3)ccc2O[C@@H](C)CCCCO[C@@H]1CN(C)S(=O)(=O)c1cccs1	-1	/	-9	/	/	-7
O=C(C[C@H]1CC[C@H](NC(=O)c2ccc3c(c2)OCO3)[C@H](CO)O1)NCc1ccc(Cl)cc1	-10	/	/	/	/	7
CCCOc1ccccc1N/C(N)=N/c1nc(C)cc(C)n1	-1	4	14	30	-30	-3
COC(=O)c1c(C)oc2ccc(N(C(=O)c3ccncc3)S(=O)(=O)c3ccccc3)cc12	/	11	/	69	31	/
CO[C@H]1CN(C)C(=O)c2ccc(NS(=O)(=O)c3ccc(F)cc3)cc2OC[C@H](C)NC[C@@H]1C	-15	/	3	/	/	/
N=C1S/C(=C\c2ccc(-c3cccc(Cl)c3)o2)C(=O)N1c1nccs1	23	22	9	?	53	20
C=CS(=O)(=O)c1ccc(Oc2ccc(S(=O)(=O)C=C)cc2)cc1	53*	?	22	96*	-108	98*
S=C1NCCc2ccc(Cl)cc2C1c1ccccc1Cl (stereo unspecified)	/	-11	-5	-2	15	/
COc1ccccc1NC(=O)c1nc(S(=O)(=O)Cc2ccccc2)ncc1Cl	59*	1	42*	99*	71*	130*
COc1ccc(CC(C)NCC(O)c2ccc(O)c(NC=O)c2)cc1 (stereo unspecified)	-6	61*!	5	-25	/	11
Cc1ccc(S(=O)(=O)N2CCN(C(=O)c3ccccc3OCc3c(C)noc3C)CC2)cc1C	-2	-3	17	3	-9	/
C[C@@H]1CN([C@@H](C)CO)C(=O)Cc2cc(NC(=O)C3CC3)ccc2O[C@H]1CN(C)Cc1ccc(-c2ccccc2)cc1	8	/	/	/	/	91*
O=C(N/N=C/c1ccc(Br)s1)c1ccc([N+](=O)[O-])cc1	50	7	-27	30	84*	11
COc1ccc(C(=O)NOCc2ccccc2)cc1	14	48*	11	-56	-74	1
O=C(C[C@@H]1CC[C@@H]2[C@H](COC[C@H](O)CN2C(=O)Nc2ccc(C(F)(F)F)cc2)O1)NC1Cc2ccccc2C1	23	/	-4	/	/	-2
O=S(=O)(Nc1ccccc1)c1ccc(-c2cnc(C3CC3)o2)cc1	/	8	24	10	0	36
